# System: Fibroblast
# Experiment: Multiplex assay against human fibroblast
# Format: toxicity, cell-based
# Outline: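 Values for tubulin, mitochondrial-mass and membrane-permeability phenotypes are per cents of cells with healthy nuclei. These cells were identified by CellPathfinder machine-learning gating of live cells that had been stained at seeding with Hoechst33342, BioTracker Green Microtubule Cytoskeleton Dye, MitoTracker Red and Annexin V Alexa Fluor 680 and imaged on a CQ1 microscope at 37°C and 5% CO2 after compound addition. The gating first set Hoechst high-intensity objects apart from normal cells, then split normal cells into healthy, pyknosed or fragmented nuclei, and pyknosed cells into mitotic or apoptotic.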
# [1] = 12 h, 1 µM, compound concentration 1 uM, replicate 1
# [2] = 12 h, 1 µM, compound concentration 1 uM, replicate 2
# [3] = 12 h, 10 µM, compound concentration 10 uM, replicate 1
# [4] = 12 h, 10 µM, compound concentration 10 uM, replicate 2
# [5] = 24 h, 1 µM, compound concentration 1 uM, replicate 1
# [6] = 24 h, 1 µM, compound concentration 1 uM, replicate 2
# [7] = 24 h, 10 µM, compound concentration 10 uM, replicate 1
# [8] = 24 h, 10 µM, compound concentration 10 uM, replicate 2
# [9] = 48 h, 1 µM, compound concentration 1 uM, replicate 1
# [10] = 48 h, 1 µM, compound concentration 1 uM, replicate 2
# [11] = 48 h, 10 µM, compound concentration 10 uM, replicate 1
# [12] = 48 h, 10 µM, compound concentration 10 uM, replicate 2
smiles,measurement,setting,value
c1cc(OCCCN2CCCCC2)ccc1CN1CCCCC1 [JNJ-5207852],Population Apoptotic (%),[1],37%
same,Population Fragmented Nuclei (%),[1],15%
same,Population Healthy Nuclei (%),[1],64%
same,Population Hoechst High Intensity Objects (%),[1],1%
same,Population Membrane Permeable-Phenotype (%),[1],0%
same,Population Mitochondria Different-Phenotype (%),[1],2%
same,Population Mitotic Cells (%),[1],62%
same,Population Normal (%),[1],98%
same,Population Pyknosed Nuclei (%),[1],20%
same,Population Tubulin-Different-Phenotype (%),[1],26%
same,Total Cell Count,[1],181
same,Population Apoptotic (%),[2],26%
same,Population Fragmented Nuclei (%),[2],24%
same,Population Healthy Nuclei (%),[2],51%
same,Population Hoechst High Intensity Objects (%),[2],7%
same,Population Membrane Permeable-Phenotype (%),[2],8%
same,Population Mitochondria Different-Phenotype (%),[2],5%
same,Population Mitotic Cells (%),[2],73%
same,Population Normal (%),[2],92%
same,Population Pyknosed Nuclei (%),[2],23%
same,Population Tubulin-Different-Phenotype (%),[2],49%
same,Total Cell Count,[2],153
same,Population Apoptotic (%),[3],50%
same,Population Fragmented Nuclei (%),[3],22%
same,Population Healthy Nuclei (%),[3],68%
same,Population Hoechst High Intensity Objects (%),[3],1%
same,Population Membrane Permeable-Phenotype (%),[3],0%
same,Population Mitochondria Different-Phenotype (%),[3],6%
same,Population Mitotic Cells (%),[3],50%
same,Population Normal (%),[3],98%
same,Population Pyknosed Nuclei (%),[3],9%
same,Population Tubulin-Different-Phenotype (%),[3],35%
same,Total Cell Count,[3],193
same,Population Apoptotic (%),[4],43%
same,Population Fragmented Nuclei (%),[4],36%
same,Population Healthy Nuclei (%),[4],42%
same,Population Membrane Permeable-Phenotype (%),[4],12%
same,Population Mitochondria Different-Phenotype (%),[4],10%
same,Population Mitotic Cells (%),[4],56%
same,Population Pyknosed Nuclei (%),[4],20%
same,Population Tubulin-Different-Phenotype (%),[4],60%
same,Total Cell Count,[4],114
same,Population Apoptotic (%),[5],38%
same,Population Fragmented Nuclei (%),[5],18%
same,Population Healthy Nuclei (%),[5],66%
same,Population Hoechst High Intensity Objects (%),[5],2%
same,Population Membrane Permeable-Phenotype (%),[5],0%
same,Population Mitochondria Different-Phenotype (%),[5],2%
same,Population Mitotic Cells (%),[5],61%
same,Population Normal (%),[5],97%
same,Population Pyknosed Nuclei (%),[5],15%
same,Population Tubulin-Different-Phenotype (%),[5],23%
same,Total Cell Count,[5],176
same,Population Apoptotic (%),[6],33%
same,Population Fragmented Nuclei (%),[6],28%
same,Population Healthy Nuclei (%),[6],51%
same,Population Hoechst High Intensity Objects (%),[6],5%
same,Population Membrane Permeable-Phenotype (%),[6],5%
same,Population Mitochondria Different-Phenotype (%),[6],6%
same,Population Mitotic Cells (%),[6],66%
same,Population Normal (%),[6],95%
same,Population Pyknosed Nuclei (%),[6],19%
same,Population Tubulin-Different-Phenotype (%),[6],55%
same,Total Cell Count,[6],160
same,Population Apoptotic (%),[7],60%
same,Population Fragmented Nuclei (%),[7],24%
same,Population Healthy Nuclei (%),[7],65%
same,Population Hoechst High Intensity Objects (%),[7],1%
same,Population Membrane Permeable-Phenotype (%),[7],0%
same,Population Mitochondria Different-Phenotype (%),[7],6%
same,Population Mitotic Cells (%),[7],40%
same,Population Normal (%),[7],99%
same,Population Pyknosed Nuclei (%),[7],10%
same,Population Tubulin-Different-Phenotype (%),[7],34%
same,Total Cell Count,[7],201
same,Population Apoptotic (%),[8],41%
same,Population Fragmented Nuclei (%),[8],45%
same,Population Healthy Nuclei (%),[8],38%
same,Population Hoechst High Intensity Objects (%),[8],5%
same,Population Membrane Permeable-Phenotype (%),[8],4%
same,Population Mitochondria Different-Phenotype (%),[8],13%
same,Population Mitotic Cells (%),[8],58%
same,Population Normal (%),[8],94%
same,Population Pyknosed Nuclei (%),[8],15%
same,Population Tubulin-Different-Phenotype (%),[8],67%
same,Total Cell Count,[8],118
same,Population Apoptotic (%),[9],70%
same,Population Fragmented Nuclei (%),[9],18%
same,Population Healthy Nuclei (%),[9],63%
same,Population Hoechst High Intensity Objects (%),[9],2%
same,Population Membrane Permeable-Phenotype (%),[9],0%
same,Population Mitochondria Different-Phenotype (%),[9],2%
same,Population Mitotic Cells (%),[9],29%
same,Population Normal (%),[9],97%
same,Population Pyknosed Nuclei (%),[9],17%
same,Population Tubulin-Different-Phenotype (%),[9],23%
same,Total Cell Count,[9],184
same,Population Apoptotic (%),[10],44%
same,Population Fragmented Nuclei (%),[10],32%
same,Population Healthy Nuclei (%),[10],48%
same,Population Hoechst High Intensity Objects (%),[10],4%
same,Population Membrane Permeable-Phenotype (%),[10],5%
same,Population Mitotic Cells (%),[10],55%
same,Population Normal (%),[10],95%
same,Population Pyknosed Nuclei (%),[10],18%
same,Population Tubulin-Different-Phenotype (%),[10],50%
same,Total Cell Count,[10],160
same,Population Apoptotic (%),[11],55%
same,Population Fragmented Nuclei (%),[11],19%
same,Population Healthy Nuclei (%),[11],70%
same,Population Hoechst High Intensity Objects (%),[11],2%
same,Population Membrane Permeable-Phenotype (%),[11],0%
same,Population Mitochondria Different-Phenotype (%),[11],2%
same,Population Mitotic Cells (%),[11],44%
same,Population Normal (%),[11],97%
same,Population Pyknosed Nuclei (%),[11],9%
same,Population Tubulin-Different-Phenotype (%),[11],34%
same,Total Cell Count,[11],189
same,Population Apoptotic (%),[12],30%
same,Population Fragmented Nuclei (%),[12],48%
same,Population Healthy Nuclei (%),[12],41%
same,Population Hoechst High Intensity Objects (%),[12],3%
same,Population Membrane Permeable-Phenotype (%),[12],5%
same,Population Mitochondria Different-Phenotype (%),[12],11%
same,Population Mitotic Cells (%),[12],69%
same,Population Normal (%),[12],96%
same,Population Pyknosed Nuclei (%),[12],10%
same,Population Tubulin-Different-Phenotype (%),[12],66%
same,Total Cell Count,[12],132
Cc1ccc(F)cc1C(=O)Nc1ccc(C(=O)N2Cc3cccn3Cc3ccccc32)c(Cl)c1 [LIXIVAPTAN],Population Apoptotic (%),[1],40%
same,Population Fragmented Nuclei (%),[1],11%
same,Population Healthy Nuclei (%),[1],73%
same,Population Hoechst High Intensity Objects (%),[1],5%
same,Population Membrane Permeable-Phenotype (%),[1],0%
same,Population Mitochondria Different-Phenotype (%),[1],3%
same,Population Mitotic Cells (%),[1],59%
same,Population Normal (%),[1],94%
same,Population Pyknosed Nuclei (%),[1],15%
same,Population Tubulin-Different-Phenotype (%),[1],28%
same,Total Cell Count,[1],186
same,Population Apoptotic (%),[2],50%
same,Population Fragmented Nuclei (%),[2],30%
same,Population Healthy Nuclei (%),[2],47%
same,Population Hoechst High Intensity Objects (%),[2],3%
same,Population Membrane Permeable-Phenotype (%),[2],1%
same,Population Mitochondria Different-Phenotype (%),[2],9%
same,Population Mitotic Cells (%),[2],50%
same,Population Normal (%),[2],96%
same,Population Pyknosed Nuclei (%),[2],21%
same,Population Tubulin-Different-Phenotype (%),[2],38%
same,Total Cell Count,[2],117
same,Population Apoptotic (%),[3],34%
same,Population Fragmented Nuclei (%),[3],18%
same,Population Healthy Nuclei (%),[3],58%
same,Population Hoechst High Intensity Objects (%),[3],0%
same,Population Membrane Permeable-Phenotype (%),[3],2%
same,Population Mitochondria Different-Phenotype (%),[3],5%
same,Population Mitotic Cells (%),[3],65%
same,Population Normal (%),[3],99%
same,Population Pyknosed Nuclei (%),[3],23%
same,Population Tubulin-Different-Phenotype (%),[3],62%
same,Total Cell Count,[3],137
same,Population Apoptotic (%),[4],31%
same,Population Fragmented Nuclei (%),[4],27%
same,Population Healthy Nuclei (%),[4],46%
same,Population Hoechst High Intensity Objects (%),[4],5%
same,Population Membrane Permeable-Phenotype (%),[4],6%
same,Population Mitochondria Different-Phenotype (%),[4],10%
same,Population Mitotic Cells (%),[4],68%
same,Population Normal (%),[4],94%
same,Population Pyknosed Nuclei (%),[4],25%
same,Population Tubulin-Different-Phenotype (%),[4],72%
same,Total Cell Count,[4],179
same,Population Apoptotic (%),[5],50%
same,Population Fragmented Nuclei (%),[5],12%
same,Population Healthy Nuclei (%),[5],73%
same,Population Hoechst High Intensity Objects (%),[5],1%
same,Population Membrane Permeable-Phenotype (%),[5],1%
same,Population Mitochondria Different-Phenotype (%),[5],0%
same,Population Mitotic Cells (%),[5],50%
same,Population Normal (%),[5],98%
same,Population Pyknosed Nuclei (%),[5],14%
same,Population Tubulin-Different-Phenotype (%),[5],33%
same,Total Cell Count,[5],172
same,Population Apoptotic (%),[6],32%
same,Population Fragmented Nuclei (%),[6],33%
same,Population Healthy Nuclei (%),[6],43%
same,Population Hoechst High Intensity Objects (%),[6],3%
same,Population Membrane Permeable-Phenotype (%),[6],5%
same,Population Mitochondria Different-Phenotype (%),[6],5%
same,Population Mitotic Cells (%),[6],67%
same,Population Normal (%),[6],96%
same,Population Pyknosed Nuclei (%),[6],23%
same,Population Tubulin-Different-Phenotype (%),[6],52%
same,Total Cell Count,[6],126
same,Population Apoptotic (%),[7],25%
same,Population Fragmented Nuclei (%),[7],19%
same,Population Healthy Nuclei (%),[7],63%
same,Population Hoechst High Intensity Objects (%),[7],0%
same,Population Membrane Permeable-Phenotype (%),[7],2%
same,Population Mitochondria Different-Phenotype (%),[7],8%
same,Population Mitotic Cells (%),[7],75%
same,Population Normal (%),[7],99%
same,Population Pyknosed Nuclei (%),[7],17%
same,Population Tubulin-Different-Phenotype (%),[7],63%
same,Total Cell Count,[7],142
same,Population Apoptotic (%),[8],51%
same,Population Fragmented Nuclei (%),[8],26%
same,Population Healthy Nuclei (%),[8],51%
same,Population Hoechst High Intensity Objects (%),[8],5%
same,Population Membrane Permeable-Phenotype (%),[8],11%
same,Population Mitochondria Different-Phenotype (%),[8],12%
same,Population Mitotic Cells (%),[8],48%
same,Population Normal (%),[8],94%
same,Population Pyknosed Nuclei (%),[8],22%
same,Population Tubulin-Different-Phenotype (%),[8],82%
same,Total Cell Count,[8],174
same,Population Apoptotic (%),[9],63%
same,Population Fragmented Nuclei (%),[9],18%
same,Population Healthy Nuclei (%),[9],68%
same,Population Hoechst High Intensity Objects (%),[9],8%
same,Population Membrane Permeable-Phenotype (%),[9],0%
same,Population Mitochondria Different-Phenotype (%),[9],3%
same,Population Mitotic Cells (%),[9],36%
same,Population Normal (%),[9],91%
same,Population Pyknosed Nuclei (%),[9],13%
same,Population Tubulin-Different-Phenotype (%),[9],28%
same,Total Cell Count,[9],181
same,Population Apoptotic (%),[10],50%
same,Population Fragmented Nuclei (%),[10],37%
same,Population Healthy Nuclei (%),[10],40%
same,Population Hoechst High Intensity Objects (%),[10],0%
same,Population Membrane Permeable-Phenotype (%),[10],4%
same,Population Mitochondria Different-Phenotype (%),[10],11%
same,Population Mitotic Cells (%),[10],50%
same,Population Normal (%),[10],99%
same,Population Pyknosed Nuclei (%),[10],21%
same,Population Tubulin-Different-Phenotype (%),[10],53%
same,Total Cell Count,[10],111
same,Population Apoptotic (%),[11],70%
same,Population Fragmented Nuclei (%),[11],25%
same,Population Healthy Nuclei (%),[11],62%
same,Population Hoechst High Intensity Objects (%),[11],2%
same,Population Membrane Permeable-Phenotype (%),[11],0%
same,Population Mitochondria Different-Phenotype (%),[11],13%
same,Population Mitotic Cells (%),[11],29%
same,Population Normal (%),[11],97%
same,Population Pyknosed Nuclei (%),[11],11%
same,Population Tubulin-Different-Phenotype (%),[11],69%
same,Total Cell Count,[11],149
same,Population Apoptotic (%),[12],73%
same,Population Fragmented Nuclei (%),[12],36%
same,Population Healthy Nuclei (%),[12],51%
same,Population Hoechst High Intensity Objects (%),[12],5%
same,Population Membrane Permeable-Phenotype (%),[12],6%
same,Population Mitotic Cells (%),[12],26%
same,Population Normal (%),[12],94%
same,Population Tubulin-Different-Phenotype (%),[12],78%
same,Total Cell Count,[12],170
